Source: ChEMBL document CHEMBL1153007, “Mono and bis-6-arylbenzimidazo[1,2-c]quinazolines: a new class of antimicrobial agents” (2009)
Converted amounts (≈) assume the structure as drawn.

Legend:
Trichoderma viride [1] = assay: Antifungal activity against Trichoderma viride after 24 hrs by liquid dilution method
Aspergillus niger [2] = assay: Antifungal activity against Aspergillus niger after 72 hrs by liquid dilution method; type: functional
How it was run: (§1)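 Liquid dilution in tubes: 1 ml compound solution (stocks 2.5–50 µg/ml, prepared in appropriate solvent) plus 0.2 ml fungal inoculum and 3.8 ml sterile water; checked for turbidity. MIC taken as lowest concentration with no visible growth. Ketoconazole as reference.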

Candida albicans [3] = assay: Antifungal activity against Candida albicans after 72 hrs by liquid dilution method; type: functional
How it was run: as §1

Trichoderma viride [4] = assay: Antifungal activity against Trichoderma viride at 1000 ug/ml after 72 hrs by agar diffusion method; type: functional; settings: read-out: IZ
How it was run: (§2)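 Strains grown and maintained on Sabouraud glucose agar. Test solution at 1000 µg/ml placed in bores cut in the agar. Plates incubated at 26 °C for 72 h, then the zone of inhibition around each bore was measured. Ketoconazole plates as standard; one-way ANOVA at p ≤ 0.05.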

Candida albicans [5] = assay: Antifungal activity against Candida albicans at 1000 ug/ml after 72 hrs by agar diffusion method; type: functional; settings: read-out: IZ
How it was run: as §2

Aspergillus niger [6] = assay: Antifungal activity against Aspergillus niger at 1000 ug/ml after 72 hrs by agar diffusion method; type: functional; settings: read-out: IZ
How it was run: as §2

[7] = test system: Salmonella enterica subsp. enterica; assay: Antibacterial activity against Salmonella Typhimurium at 1000 ug/ml after 24 hrs by agar diffusion method; type: functional, Salmonella enterica subsp. enterica serovar Typhimurium; settings: read-out: IZ
How it was run: (§3)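 Cup-plate agar diffusion on nutrient agar. Cultures grown overnight in NA broth at 37 °C and swabbed onto plates. Test solution at 1000 μg/ml added to 6 mm bores. Plates incubated at 37 °C for 24 h; zone of inhibition measured. Ampicillin plate as standard; one-way ANOVA at p ≤ 0.05.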

Streptococcus pyogenes [8] = assay: Antibacterial activity against Streptococcus pyogenes at 1000 ug/ml after 24 hrs by agar diffusion method; type: functional; settings: read-out: IZ
How it was run: as §3

Staphylococcus aureus [9] = assay: Antibacterial activity against Staphylococcus aureus at 1000 ug/ml after 24 hrs by agar diffusion method; type: functional; settings: read-out: IZ
How it was run: as §3

Klebsiella pneumoniae [10] = assay: Antibacterial activity against Klebsiella pneumoniae at 1000 ug/ml after 24 hrs by agar diffusion method; type: functional; settings: read-out: IZ
How it was run: as §3

Bacillus subtilis [11] = assay: Antibacterial activity against Bacillus subtilis at 1000 ug/ml after 24 hrs by agar diffusion method; type: functional; settings: read-out: IZ
How it was run: as §3

Escherichia coli [12] = assay: Antibacterial activity against Escherichia coli at 1000 ug/ml after 24 hrs by agar diffusion method; type: functional; settings: read-out: IZ
How it was run: as §3

Streptococcus pyogenes [13] = assay: Antibacterial activity against Streptococcus pyogenes after 24 hrs by liquid dilution method; type: functional
How it was run: (§4)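 Liquid dilution in tubes: 1 ml compound solution (stocks 2.5, 5, 10, 15, 20, 25, 30, 35, 40, 45, 50 µg/ml, prepared in appropriate solvent) plus 0.2 ml bacterial inoculum and 3.8 ml sterile water; incubated 24 h, checked for turbidity. MIC taken as lowest concentration with no growth. Ampicillin as reference.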

Aspergillus niger [14] = assay: Antifungal activity against Aspergillus niger after 24 hrs by liquid dilution method
Escherichia coli [15] = assay: Antibacterial activity against Escherichia coli after 24 hrs by liquid dilution method; type: functional
How it was run: as §4

[16] = test system: Salmonella enterica subsp. enterica; assay: Antibacterial activity against Salmonella Typhimurium after 24 hrs by liquid dilution method; type: functional, Salmonella enterica subsp. enterica serovar Typhimurium
How it was run: as §4

Klebsiella pneumoniae [17] = assay: Antibacterial activity against Klebsiella pneumoniae after 24 hrs by liquid dilution method; type: functional
How it was run: as §4

Staphylococcus aureus [18] = assay: Antibacterial activity against Staphylococcus aureus after 24 hrs by liquid dilution method; type: functional
How it was run: as §4

Trichoderma viride [19] = assay: Antifungal activity against Trichoderma viride after 72 hrs by liquid dilution method; type: functional
How it was run: as §1

Bacillus subtilis [20] = assay: Antibacterial activity against Bacillus subtilis after 24 hrs by liquid dilution method; type: functional
How it was run: as §4

Row | Structure (SMILES) | MIC (Trichoderma viride [1]) [µg/mL] | MIC (Aspergillus niger [2]) [µg/mL] | MIC (Candida albicans [3]) [µg/mL] | zone of inhibition at 1000 µg/mL (Trichoderma viride [4]) [mm] | zone of inhibition at 1000 µg/mL (Candida albicans [5]) [mm] | zone of inhibition at 1000 µg/mL (Aspergillus niger [6]) [mm] | zone of inhibition at 1000 µg/mL [7] [mm] | zone of inhibition at 1000 µg/mL (Streptococcus pyogenes [8]) [mm] | zone of inhibition at 1000 µg/mL (Staphylococcus aureus [9]) [mm] | zone of inhibition at 1000 µg/mL (Klebsiella pneumoniae [10]) [mm] | zone of inhibition at 1000 µg/mL (Bacillus subtilis [11]) [mm] | zone of inhibition at 1000 µg/mL (Escherichia coli [12]) [mm] | MIC (Streptococcus pyogenes [13]) [µg/mL] | MIC (Aspergillus niger [14]) [µg/mL] | MIC (Escherichia coli [15]) [µg/mL] | MIC [16] [µg/mL] | MIC (Klebsiella pneumoniae [17]) [µg/mL] | MIC (Staphylococcus aureus [18]) [µg/mL] | MIC (Trichoderma viride [19]) [µg/mL] | MIC (Bacillus subtilis [20]) [µg/mL]
1 | CC(=O)N1CCN(c2ccc(OCC3COC(Cn4ccnc4)(c4ccc(Cl)cc4Cl)O3)cc2)CC1 (centres undefined) [KETOCONAZOLE] | 20 (≈ 37.6 µM) | 15 (≈ 28.2 µM) | 25 (≈ 47 µM) | 41 | 40 | 45 |  |  |  |  |  |  |  |  |  |  |  |  |  | 
2 | c1c[nH]c(-c2nc3ccccc3c3nc4ccccc4n23)c1 |  |  |  | 9 | 9 | 11 | 14 | 13 | 22 | 12 | 18 | 18 |  |  |  |  |  |  |  | 
3 | c1ccc(-c2nc3ccccc3c3nc4ccccc4n23)cc1 |  |  |  | 9 | 10 | 10 | 12 | 13 | 18 | 16 | 14 | 18 |  |  |  |  |  |  |  | 
4 | c1cc(-c2nc3ccccc3c3nc4ccccc4n23)cc(-c2nc3ccccc3c3nc4ccccc4n23)c1 |  |  |  | 12 | 15 | 18 | 15 | 15 | 21 | 18 | 18 | 19 |  |  |  |  |  |  |  | 
5 | c1csc(-c2nc3ccccc3c3nc4ccccc4n23)c1 |  |  | 15 (≈ 49.8 µM) | 46 | 48 | 51 | 40 | 50 | 51 | 36 | 45 | 50 | 10 (≈ 33.2 µM) | 5 (≈ 16.6 µM) | 10 (≈ 33.2 µM) | 15 (≈ 49.8 µM) | 15 (≈ 49.8 µM) | 5 (≈ 16.6 µM) | 10 (≈ 33.2 µM) | 15 (≈ 49.8 µM)
6 | c1coc(-c2nc3ccccc3c3nc4ccccc4n23)c1 |  |  |  | 6 | 11 | 13 | 15 | 18 | 25 | 12 | 21 | 20 |  |  |  |  |  |  |  | 
7 | c1ccc2c(c1)nc(-c1ccc(-c3nc4ccccc4c4nc5ccccc5n34)cc1)n1c3ccccc3nc21 |  |  |  | 13 | 16 | 21 | 14 | 18 | 25 | 18 | 19 | 21 |  |  |  |  |  |  |  | 
8 | c1ccc(-c2nc3ccccc3c3nc4ccccc4n23)c(-c2nc3ccccc3c3nc4ccccc4n23)c1 |  |  |  | 13 | 13 | 16 | 12 | 15 | 18 | 15 | 14 | 20 |  |  |  |  |  |  |  | 
9 | c1ccc2c(c1)nc(-c1ccc(-c3nc4ccccc4c4nc5ccccc5n34)s1)n1c3ccccc3nc21 | 5 (≈ 9.64 µM) |  | 2.5 (≈ 4.82 µM) | 48 | 51 | 55 | 46 | 52 | 55 | 50 | 50 | 51 | 5 (≈ 9.64 µM) | 2.5 (≈ 4.82 µM) | 2.5 (≈ 4.82 µM) | 5 (≈ 9.64 µM) | 5 (≈ 9.64 µM) | 2.5 (≈ 4.82 µM) |  | 10 (≈ 19.3 µM)
10 | c1cc(-c2nc3ccccc3c3nc4ccccc4n23)nc(-c2nc3ccccc3c3nc4ccccc4n23)c1 | 10 (≈ 19.5 µM) |  | 5 (≈ 9.74 µM) | 45 | 50 | 50 | 46 | 50 | 52 | 49 | 45 | 50 | 10 (≈ 19.5 µM) | 2.5 (≈ 4.87 µM) | 5 (≈ 9.74 µM) | 5 (≈ 9.74 µM) | 5 (≈ 9.74 µM) | 2.5 (≈ 4.87 µM) |  | 15 (≈ 29.2 µM)
11 | CC1(C)S[C@@H]2[C@H](NC(=O)[C@H](N)c3ccccc3)C(=O)N2[C@H]1C(=O)O [AMPICILLIN] |  |  |  |  |  |  | 45 | 35 | 48 | 45 | 39 | 40 | 25 (≈ 71.5 µM) |  | 15 (≈ 42.9 µM) | 10 (≈ 28.6 µM) | 10 (≈ 28.6 µM) | 10 (≈ 28.6 µM) |  | 20 (≈ 57.2 µM)
12 | c1ccc(-c2nc3ccccc3c3nc4ccccc4n23)nc1 |  |  | 15 (≈ 50.6 µM) | 45 | 48 | 49 | 38 | 49 | 50 | 35 | 42 | 51 | 15 (≈ 50.6 µM) | 10 (≈ 33.7 µM) | 15 (≈ 50.6 µM) | 20 (≈ 67.5 µM) | 20 (≈ 67.5 µM) | 10 (≈ 33.7 µM) | 15 (≈ 50.6 µM) | 20 (≈ 67.5 µM)
